A short description of data set [1]: Cytotoxicity against BALB/c mouse peritoneal macrophages assessed as cell viability after 48 hrs by trypan blue dye exclusion method. The data set is classed as cell-based. Particulars: Peritoneal macrophage cell.
A short description of data set [2]: Therapeutic index, ratio of IC50 for BALB/c mouse peritoneal macrophages to IC50 for promastigote form of Leishmania major (MHOM/IL/81/BNI). As to conditions: read-out: Ratio IC50.
In data set [3] the test system is Leishmania major. Nature of the data set: Antileishmanial activity against promastigote form of Leishmania major MHOM/IL/81/BNI after 96 hrs by spectrofluorimetric micromethod. The data set is classed as functional, organism-based.
Data set [4] is described as follows: Inhibition of native porcine brain CK1 delta/epsilon using RRKHAAIGpSAYSITA as substrate and [gamma-33P]ATP after 30 mins by scintillation counting. Details: species or system Sus scrofa. In short, it runs like this:
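Native porcine brain CK1δ/ε, in threefold-diluted buffer A (25 mM Mops pH 7.2, 15 mM MgCl₂, 5 mM EGTA, 1 mM DTT, phosphatase inhibitors). 25 μM CKS peptide substrate, 15 μM [γ-³³P]ATP, 30 min at 30 °C. Stopped on P81 paper, washed in 1% phosphoric acid, counted by scintillation. Blank subtracted; activity as % of the no-inhibitor value; DMSO controls.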

Data set [5] can be described thus: Inhibition of Leishmania major CK1.2 using RRKHAAIGpSAYSITA as substrate and [gamma-33P]ATP after 30 mins by scintillation counting. In short, it runs like this: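 Recombinant His-tagged L. major CK1.2 from E. coli, purified on cobalt beads. Assayed as for the porcine enzyme: CKS peptide substrate, 15 μM [γ-³³P]ATP, 30 min at 30 °C, P81 capture and scintillation counting. Activity as % of the no-inhibitor value.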

Data set [6] is described as follows: Cytotoxicity against BALB/c mouse 3T3 clone A31 cells after 48 hrs by SRB assay method. As to conditions: A31, 48 h. Type of data set: cell-based. In short, it runs like this:
(§1)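 Cells plated in growth medium and allowed to attach 24 h (37 °C, 5% CO₂). Time-zero plate fixed with TCA. Serial 4-fold dilutions added for 48 h. Cells fixed with cold TCA, stained with 0.2% SRB, dye solubilized in 10 mM Tris pH 10.5, absorbance read at 510 nm. GI50 is 50% absorbance reduction versus solvent controls, by linear regression. K562 counted by Coulter counter instead. 5-FU reference.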
(In SRB staining, fixed cells bind dye roughly in proportion to their protein.)

Data set [7] is described as follows: Cytotoxicity against human M14 cells assessed as growth inhibition after 48 hrs by SRB assay method. Type of data set: cell-based. In short, it runs like this:
as §1

Data set [8] can be described thus: Cytotoxicity against human DU145 cells assessed as growth inhibition after 48 hrs by SRB assay method. The data set is classed as cell-based, DU-145. In short, it runs like this: as §1
The nature of data set [9]: Cytotoxicity against human H460 cells assessed as growth inhibition after 48 hrs by SRB assay method. Type of data set: cell-based, NCI-H460. In short, it runs like this: as §1
Data set [10] is described as follows: Cytotoxicity against human HT-29 cells assessed as growth inhibition after 48 hrs by SRB assay method. The data set is classed as cell-based. In short, it runs like this:
as §1

Data set [11] in a line: Therapeutic index, ratio of IC50 for BALB/c mouse 3T3 clone A31 cells to IC50 for promastigote form of Leishmania major (MHOM/IL/81/BNI). Type of data set: cell-based. Particulars: read-out: Ratio IC50.
The nature of data set [12]: Cytotoxicity against human MCF7 cells assessed as growth inhibition after 48 hrs by SRB assay method. Type of data set: cell-based. In short, it runs like this:
as §1

Data set [13] is described as follows: Cytotoxicity against human HuTu 80 cells assessed as growth inhibition after 48 hrs by SRB assay method. The data set is classed as cell-based, HuTu80. Summed up: as §1
The nature of data set [14]: Cytotoxicity against human K562 cells assessed as growth inhibition after 48 hrs by Coulter counter cell counting.
Data set [15] is described as follows: Therapeutic index, ratio of IC50 for BALB/c mouse peritoneal macrophages to IC50 for amastigote form of Leishmania major (MHOM/IL/81/BNI) in BALB/c mouse peritoneal macrophages. As to conditions: read-out: Ratio IC50.
Data set [16] concerns Leishmania amazonensis. Nature of the data set: Antileishmanial activity against axenic amastigote stage of Leishmania amazonensis MHOM/BR/76/LTB-012 by MTT method. The data set is classed as functional, organism-based. In short, it runs like this: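 Axenic amastigotes, grown in MAA/20 medium at 32 ± 1 °C. IC50 by MTT micromethod; compounds from 10 mM DMSO stocks, DMSO ≤1% final.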

Data set [17] deals with Leishmania major. Nature of the data set: Antileishmanial activity against amastigote form of Leishmania major MHOM/IL/81/BNI amastigote in Balb/c mouse peritoneal macrophages after 4 days by May-Grunwald-Giemsa staining-based microscopic analysis. Type of data set: functional, organism-based. As to conditions: 96 h. In short, it runs like this:
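Peritoneal macrophages from Balb/c mice, 1.5 10⁵ cell/mL in RPMI 1640 + 15% FBS, left 24 h on glass slides (37 °C, 5% CO₂), then infected 24 h with stationary-phase promastigotes (1.5 × 10⁶/mL). Washed cultures exposed to 100, 10, 1 and 0.1 µM for 4 days. Fixed with methanol, Giemsa-stained. Amastigotes counted in 100 macrophages per duplicate well; IC50 from amastigotes/macrophage. Done twice.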

SMILES strings stand for the structures. Converted amounts (≈) assume the structure as drawn. The source made the active and inactive calls. The rule behind the calls is not given here. A value given as a limit tells only on which side of the number the result lay.

For orientation: IC50 means the midpoint of a concentration-inhibition curve. On to `c1ccc(-c2nc3c(NCCN4CCOCC4)nccn3c2-c2ccncc2)cc1`, for which the IC50 is 51.7 µM in data set [1], 23.5 µM in data set [3], 3.3 µM in data set [4] and 2.4 µM in [5]. Besides, the selectivity ratio in [2] amounted to 2.2.

With `COc1ccc(-c2c(-c3ccccc3)nc3cnccn23)cc1`, the IC50 was 60.2 µM in data set [1], 17.4 µM in data set [3] and > 10 µM in data set [5]. Also, the selectivity ratio in data set [2] turned out to be 3.5.

As for `c1ccc(-c2nc3cnccn3c2-c2ccccc2)cc1`, the IC50 is 41.4 µM in data set [1], 26.2 µM in [3] and > 10 µM in data set [5]. In addition, the selectivity ratio in [2] was found to be 1.6.

Consider `Clc1cc(Cl)cc(-c2c(-c3ccccc3)nc3cnccn23)c1`, for which the IC50 in data set [1] is 35.6 µM; in [3], 10.3 µM; in [5], > 10 µM. Also, in [2], the selectivity ratio was found to be 3.4.

One may read the GI50 as the concentration at which growth is held to half of that of the control. Regarding `CN(C)CCNc1nccn2c(I)c(-c3ccc(F)cc3)nc12`, the IC50 in [1] was 33.8 µM; in data set [3], 24.7 µM; in data set [6], 18.8 µM; in [4] it was > 10 µM; in data set [5], > 10 µM. Besides, the selectivity ratio in data set [2] is 1.4; in data set [11] it was 0.8. Further, the GI50 at 48 h amounted to 4 µg/mL (≈ 9.41 µM) in [7]; 13 µg/mL (≈ 30.6 µM) in [8]; 9 µg/mL (≈ 21.2 µM) in data set [9]; 4 µg/mL (≈ 9.41 µM) in data set [10]; 5 µg/mL (≈ 11.8 µM) in data set [12]; 6 µg/mL (≈ 14.1 µM) in [13]. Besides, in data set [14], the GI50 at 48 h came out at 43 µg/mL (≈ 101 µM).

For the molecule `CN(C)CCNc1nccn2c(I)c(-c3ccccc3)nc12`, the IC50 in [1] is 68.6 µM; in data set [3], 24.2 µM; in data set [6] it was 31.9 µM; in data set [4], > 10 µM; in data set [5] it was > 10 µM. Also, the selectivity ratio in data set [2] was 2.8; in data set [11], 1.3. The GI50 at 48 h in [7] amounted to 4 µg/mL (≈ 9.82 µM); in [8] it was 20 µg/mL (≈ 49.1 µM); in data set [9], 13 µg/mL (≈ 31.9 µM); in [10] it was 4 µg/mL (≈ 9.82 µM); in data set [12] it was 9 µg/mL (≈ 22.1 µM); in [13] it was 12 µg/mL (≈ 29.5 µM). Also, the GI50 at 48 h in [14] came to 5 µg/mL (≈ 12.3 µM).

For `CN(C)CCNc1nccn2c(-c3ccncc3)c(-c3ccc(F)cc3)nc12`, the IC50 was 57.8 µM in data set [1]; 35.3 µM in data set [3]; 101 µM in [6]; 1.6 µM in [4]; 0.52 µM in [5]. Moreover, the values for the selectivity ratio in [2] and in data set [11] were 1.6 and 2.9, respectively. Also, the GI50 at 48 h in data set [7] came to 19 µg/mL (≈ 50.5 µM); in data set [8] it was 52 µg/mL (≈ 138 µM); in data set [9], 34 µg/mL (≈ 90.3 µM); in data set [10] it was 8 µg/mL (≈ 21.3 µM); in data set [12], 8 µg/mL (≈ 21.3 µM); in data set [13], 24 µg/mL (≈ 63.8 µM). Moreover, the GI50 at 48 h in data set [14] was 14 µg/mL (≈ 37.2 µM).

On to `c1ccc(-c2nc3cnccn3c2-c2ccncc2)cc1`, for which the IC50 in [1] was determined as 154 µM; in [3], 20.1 µM; in data set [4], 3.3 µM; in [17] it was 2.7 µM; in data set [5], 1.3 µM. Further, the values for the selectivity ratio in data set [2] and in data set [15] were 7.7 and 57, respectively. The outcome in data set [16] was inactive.

In the case of `CN(C)c1nccn2c(I)c(-c3ccc(F)cc3)nc12`, the IC50 is > 100 µM in data set [3], 99.4 µM in data set [6], > 10 µM in data set [4] and > 10 µM in data set [5]. Further, the GI50 at 48 h in data set [7] is > 125 µg/mL; in data set [8], 40 µg/mL (≈ 105 µM); in data set [9], 25 µg/mL (≈ 65.4 µM); in [10] it was > 125 µg/mL; in data set [12], 3 µg/mL (≈ 7.85 µM); in data set [13] it was 22 µg/mL (≈ 57.6 µM). Besides, the GI50 at 48 h in data set [14] is > 125 µg/mL.

(Values after ChEMBL document CHEMBL3632541, “Synthesis, antileishmanial activity and cytotoxicity of 2,3-diaryl- and 2,3,8-trisubstituted imidazo[1,2-a]pyrazines” (Eur J Med Chem, 2015).)
